These results are taken from ChEMBL document CHEMBL1136516, “Synthesis, pharmacology and pharmacokinetics of 3-(4-aryl-piperazin-1-ylalkyl)-uracils as uroselective alpha1A-antagonists” (Bioorg Med Chem Lett, 2003).

In general, Ki refers to the equilibrium dissociation constant of an inhibitor or competing ligand from its target. A high value points to weaker binding. The term clearance denotes the rate of elimination divided by the concentration. A low value points to inefficient removal. By Vd is commonly meant a proportionality between amount in the body and measured concentration, not a real space. Lower therefore signals little distribution into tissue. As usually defined, the half-life is how long it takes for the measured level to halve.

The target of data set [1] is T1, Alpha-1B adrenergic receptor (Homo sapiens, UniProt P35368).
T1 sequence (P35368 whole entry): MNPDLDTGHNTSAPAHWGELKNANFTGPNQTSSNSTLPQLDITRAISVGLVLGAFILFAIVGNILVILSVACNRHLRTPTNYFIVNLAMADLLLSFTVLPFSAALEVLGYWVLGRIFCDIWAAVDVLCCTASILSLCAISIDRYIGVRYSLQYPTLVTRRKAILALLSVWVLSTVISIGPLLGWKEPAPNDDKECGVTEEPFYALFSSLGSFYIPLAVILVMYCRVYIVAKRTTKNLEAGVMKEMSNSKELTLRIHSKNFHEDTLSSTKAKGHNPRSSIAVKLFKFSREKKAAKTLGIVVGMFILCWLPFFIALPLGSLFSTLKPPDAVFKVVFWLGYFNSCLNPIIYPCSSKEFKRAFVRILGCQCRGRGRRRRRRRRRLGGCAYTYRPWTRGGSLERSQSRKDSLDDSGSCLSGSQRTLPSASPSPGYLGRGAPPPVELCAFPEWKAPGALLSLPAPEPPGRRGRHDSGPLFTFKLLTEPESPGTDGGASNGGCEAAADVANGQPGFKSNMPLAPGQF
Kind of data set: Inhibition of [3H]prazosin binding to CHO-K1 whole cells expressing human cloned Alpha-1B adrenergic receptor. Format: cell-based.

In data set [2] the target is T2, Alpha-1D adrenergic receptor (Homo sapiens, UniProt P25100).
T2 sequence (P25100 whole entry): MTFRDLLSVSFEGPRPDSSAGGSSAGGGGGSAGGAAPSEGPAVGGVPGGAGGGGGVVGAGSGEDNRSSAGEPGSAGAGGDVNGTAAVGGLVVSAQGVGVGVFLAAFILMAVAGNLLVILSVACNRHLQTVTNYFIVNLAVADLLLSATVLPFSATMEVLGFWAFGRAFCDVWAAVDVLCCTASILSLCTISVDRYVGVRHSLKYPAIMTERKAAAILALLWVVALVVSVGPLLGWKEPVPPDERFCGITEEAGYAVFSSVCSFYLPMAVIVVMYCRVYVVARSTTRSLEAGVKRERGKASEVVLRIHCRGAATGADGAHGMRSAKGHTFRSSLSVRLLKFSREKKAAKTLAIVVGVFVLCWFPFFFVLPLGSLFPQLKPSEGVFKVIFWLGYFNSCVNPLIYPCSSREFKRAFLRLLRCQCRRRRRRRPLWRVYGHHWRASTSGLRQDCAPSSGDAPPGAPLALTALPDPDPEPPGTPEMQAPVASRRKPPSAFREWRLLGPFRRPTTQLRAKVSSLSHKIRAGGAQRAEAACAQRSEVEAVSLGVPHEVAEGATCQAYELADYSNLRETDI
Briefly: Inhibition of [3H]prazosin binding to CHO-K1 whole cells expressing human cloned Alpha-1D adrenergic receptor. Format: cell-based.

Data set [3] has as its target T3, Alpha-1A adrenergic receptor (Homo sapiens, UniProt P35348).
T3 sequence (P35348 whole entry): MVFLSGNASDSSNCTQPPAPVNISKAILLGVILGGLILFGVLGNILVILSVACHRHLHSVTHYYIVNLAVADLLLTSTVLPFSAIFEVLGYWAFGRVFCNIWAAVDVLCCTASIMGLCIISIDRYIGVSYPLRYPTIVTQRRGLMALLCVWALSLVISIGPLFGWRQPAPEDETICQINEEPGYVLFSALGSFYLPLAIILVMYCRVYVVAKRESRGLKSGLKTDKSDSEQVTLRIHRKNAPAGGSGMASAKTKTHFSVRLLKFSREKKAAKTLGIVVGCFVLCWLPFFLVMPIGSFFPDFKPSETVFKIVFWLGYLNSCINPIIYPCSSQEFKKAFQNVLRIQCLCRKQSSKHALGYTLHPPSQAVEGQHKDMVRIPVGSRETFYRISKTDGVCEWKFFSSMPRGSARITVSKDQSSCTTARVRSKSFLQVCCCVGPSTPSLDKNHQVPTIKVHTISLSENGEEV
Briefly: Inhibition of [3H]prazosin binding to CHO-K1 whole cells expressing human cloned Alpha-1A adrenergic receptor. Format: cell-based.

Data set [4] addresses Adrenergic receptors; alpha-1 A & B (Homo sapiens) (UniProt P35348+P35368). Kind of data set: Ratio of binding affinities for human cloned alpha1B- adrenoceptor to that of human cloned alpha1A- adrenoceptor (alpha-1B/alpha-1A). Type of data set: protein assay. In outline: (§1)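 Ratio of α1B (or α1D) to α1A binding affinity, calculated from pKi values for [3H]-prazosin displacement at cloned human subtypes expressed in CHO-K1 membranes or whole cells.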

Data set [5] deals with Alpha-1A adrenergic receptor (Oryctolagus cuniculus). Briefly: Antagonist inhibition of noradrenaline-stimulated contractions of rabbit bladderneck (RBN) for Alpha-1A adrenergic receptor.
Data set [6] concerns the target Alpha adrenergic receptor (1a and 1d) (Homo sapiens) (UniProt P35348+P25100). Briefly: Ratio of binding affinities for human cloned alpha1D- adrenoceptor to that of human cloned alpha1A- adrenoceptor (alpha-1D/alpha-1A). Type of data set: protein assay. In outline: as §1
Data set [7] has as its target T4, Alpha-1D adrenergic receptor (Rattus norvegicus) (UniProt P23944).
T4 sequence (whole entry): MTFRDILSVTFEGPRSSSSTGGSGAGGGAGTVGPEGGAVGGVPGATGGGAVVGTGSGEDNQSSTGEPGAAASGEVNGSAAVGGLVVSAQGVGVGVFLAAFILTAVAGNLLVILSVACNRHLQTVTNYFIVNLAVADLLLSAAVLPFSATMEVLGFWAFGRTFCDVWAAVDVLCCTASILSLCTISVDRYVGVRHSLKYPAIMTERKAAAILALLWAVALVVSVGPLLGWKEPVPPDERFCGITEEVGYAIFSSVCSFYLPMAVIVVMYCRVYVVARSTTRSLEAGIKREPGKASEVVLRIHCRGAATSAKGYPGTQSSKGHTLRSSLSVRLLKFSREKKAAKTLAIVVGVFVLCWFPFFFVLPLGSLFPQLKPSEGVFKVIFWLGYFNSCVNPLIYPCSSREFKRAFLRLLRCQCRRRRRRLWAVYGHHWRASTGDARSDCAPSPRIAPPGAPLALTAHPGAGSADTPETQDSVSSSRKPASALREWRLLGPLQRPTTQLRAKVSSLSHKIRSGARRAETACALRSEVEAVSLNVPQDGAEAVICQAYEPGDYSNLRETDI
Briefly: Antagonist inhibition noradrenaline-stimulated contractions of rat aortic strings for Alpha-1D adrenergic receptor. Type of data set: functional.

For data set [8], the system named is Alpha-1D/alpha-1A adrenergic receptors (rat/rabbit). Briefly: Ratio of antagonistic activities against alpha-1D vs alpha-1A determined in rat aorta and rabbit bladder neck respectively.
A short description of data set [9]: Oral bioavailability in dog (i.v. dosing). Format: ADME, organism-based, Canis lupus familiaris. The conditions noted are these: in vivo. In outline:
(§2)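 Single dose of 0.3 mg/kg given to dogs both iv and po in a cross-over design, four dogs per compound, with the compound dosed as a salt. Terminal half-life, volume of distribution (calculated after iv dosing only), clearance and oral bioavailability were taken from these single-dose pharmacokinetic profiles.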

A short description of data set [10]: Plasma clearance by iv administration in dog at a dose of 0.3 mg/kg. Format: ADME, organism-based, Canis lupus familiaris. More on the design: dose 0.3 mg/kg, route intravenous. The method in brief:
as §2

A short description of data set [11]: Oral bioavailability in dog. Type of data set: ADME, organism-based, Canis lupus familiaris. The conditions noted are these: in vivo. In outline: as §2
Data set [12] can be described thus: Volume of distribution by as 4 fold increase by iv administration in dogs. Type of data set: ADME, organism-based, Canis lupus familiaris. The conditions noted are these: dog, in vivo. The method in brief: as §2
For the next data set, the species on record is Canis familiaris. Briefly: In vitro relative rate of metabolism was determined in dog liver microsomes. Format: ADME, Canis lupus familiaris. A general note: Liver microsomes are a subcellular fraction often used to study metabolism.
A short description of data set [13]: Half life period by iv administration in dog at a dose of 0.3 mg/kg. The conditions noted are these: in vivo. Type of data set: ADME, organism-based, Canis lupus familiaris. More on the design: dose 0.3 mg/kg, route intravenous. The method in brief:
as §2

Data set [14] can be described thus: Half life period by po administration in dog at a dose of 0.3 mg/kg. Format: ADME, organism-based, Canis lupus familiaris. On the set-up: dose 0.3 mg/kg, route oral. The conditions noted are these: in vivo. In outline:
as §2

For the compound `COc1c[nH]c(=O)n(CCCN2CCN(c3ccc(F)cc3OCC(F)(F)F)CC2)c1=O`, the Ki was 158 nM in data set [1] and 31.6 nM in data set [2].
Consider `Cc1c[nH]c(=O)n(CC(C)(C)CN2CCN(c3ccccc3OCC(F)(F)F)CC2)c1=O`, for which the Ki in data set [1] is 398 nM; in [3] it was 3.98 nM; in data set [2] it was 126 nM.
For the compound `O=c1[nH]c2ccccc2c(=O)n1CCCN1CCN(c2ccccc2OCC(F)(F)F)CC1`, the Ratio in data set [4] amounted to 79; in data set [6], 32; in data set [8] it was 4. Further, the pA2/pKB stood at 9 in data set [5] and 8.4 in data set [7]. In addition, the Ki in [1] was 5.01 nM; in data set [3], 0.0631 nM; in [2], 2 nM.
As to `C[C@]1(O)C(=O)N(CCCN2CCN(c3ccc(F)cc3OCC(F)(F)F)CC2)C(=O)N[C@H]1O`, the Ratio in [4] came out at 63; in data set [6], 33; in [8] it was 79. Also, the bioavailability in [9] is 100%; in [11], 111%. Also, the clearance in data set [10] was 4.17 mL/min/kg. Also, the pA2/pKB in data set [5] is 8.5; in [7], 6.6. Further, the Vd in data set [12] was found to be 4 L/kg. In the data set listed under Canis familiaris, this compound displayed a Relative rate metabolism of 0. Besides, the inhibitory constant (Ki) in data set [1] was 251 nM; in data set [3], 5.01 nM; in data set [2], 126 nM. The half-life in data set [13] was 11 h; in data set [14] it was 10 h.
As to `Cc1n[nH]c(=O)n(CCCN2CCN(c3ccccc3OCC(F)(F)F)CC2)c1=O`, the Ki is 39.8 nM in data set [1], 0.316 nM in data set [3] and 7.94 nM in data set [2].
In the case of `Cc1c[nH]c(=O)n(CCN2CCN(c3ccc(F)cc3OCC(F)(F)F)CC2)c1=O`, the Ki is 15.8 nM in data set [1], 0.501 nM in data set [3] and 2.51 nM in data set [2].
Turning to `CN(C)c1c[nH]c(=O)n(CCCN2CCN(c3ccc(F)cc3OCC(F)(F)F)CC2)c1=O`, the Ki is 200 nM in data set [1] and 100 nM in data set [2].
In the case of `Cc1cn(CCCN2CCN(c3ccccc3OCC(F)(F)F)CC2)c(=O)[nH]c1=O`, the Ki in data set [1] is 100 nM; in [3], 2 nM; in data set [2], 20 nM.
Regarding `Cc1c[nH]c(=O)n(CCCN2CCN(c3ccc(F)cc3OCC(F)(F)F)CC2)c1=O`, the bioavailability in data set [9] was 100%; in data set [11], 78%. In data set [10], this compound had a clearance of 4.33 mL/min/kg. This compound registered a Vd in data set [12] of 0.93 L/kg. Further, the values for the half-life in [13] and in [14] were 2.5 h and 2.8 h, respectively. This compound also had a Ki in data set [2] of 63.1 nM.
Take `Cc1cc(=O)n(CCCN2CCN(c3ccc(F)cc3OCC(F)(F)F)CC2)c(=O)[nH]1`: the Ki in data set [1] is 158 nM; in [3], 1.58 nM; in data set [2] it was 50.1 nM.
On to `Cc1c[nH]c(=O)n(CCCN2CCN(c3ccccc3OCC(F)(F)F)CC2)c1=O`, for which the Ki in [1] was 31.6 nM; in data set [3], 0.251 nM; in data set [2] it was 12.6 nM.
